Assay results published in ChEMBL document CHEMBL3091281, “Neuroprotective benzyl benzoate glycosides from Disporum viridescens roots in HT22 hippocampal neuronal cells” (J Nat Prod, 2013).
Blank lines part the entries; values can stand above or below the compound they belong to. Calls of active or inactive are those of the source. The calls are words filed in the database; no cut-off is given here.

Experiments:
BV-2 (Mus musculus) [1] = test: Antiinflammatory activity in mouse BV2 cells assessed as inhibition of LPS-stimulated NO production at 10 to 100 uM by Griess assay
BV-2 (Mus musculus) [2] = test: Cytotoxicity against mouse BV2 cells
HT-22 [3] = test: Cytotoxicity against mouse HT22 cells; assay type: cell-based
In short: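 MTT viability assay in BV2 and HT22 cells, compounds tested without glutamate.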

HT-22 [4] = test: Neuroprotective activity against L-glutamate-induced neurotoxicity in mouse HT22 cells assessed as cell viability at 10 to 100 uM incubated 1 hr prior to L-glutamate-challenge measured after 12 hrs by MTT assay; assay type: functional, cell-based
In short: (§1)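 Mouse hippocampal HT22 cells seeded at 3 × 10^4 per well in DMEM, pretreated 1 h with compound in DMSO (0.1% final), then exposed to 5 mM L-glutamate; viability by MTT after further 12 h.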

HT-22 [5] = test: Neuroprotective activity against L-glutamate-induced neurotoxicity in mouse HT22 cells assessed as GSH-Px activity at 50 uM incubated 1 hr prior to L-glutamate-challenge measured after 12 hrs (reference value: 0.036 +/- 0.001 mU/mg protein); assay type: functional
HT-22 [6] = test: Neuroprotective activity against L-glutamate-induced neurotoxicity in mouse HT22 cells assessed as GR activity at 10 uM incubated 1 hr prior to L-glutamate-challenge measured after 12 hrs (reference value: 0.94 +/- 0.19 mU/mg protein); assay type: functional
HT-22 [7] = test: Neuroprotective activity against L-glutamate-induced neurotoxicity in mouse HT22 cells assessed as GSH-Px activity at 10 uM incubated 1 hr prior to L-glutamate-challenge measured after 12 hrs (reference value: 0.036 +/- 0.001 mU/mg protein); assay type: functional
HT-22 [8] = test: Neuroprotective activity against L-glutamate-induced neurotoxicity in mouse HT22 cells assessed as GSH/GSSG ratio incubated 1 hr prior to L-glutamate-challenge measured after 12 hrs; assay type: functional, cell-based
HT-22 [9] = test: Neuroprotective activity against L-glutamate-induced neurotoxicity in mouse HT22 cells assessed as cell viability at 100 uM incubated 1 hr prior to L-glutamate-challenge measured after 12 hrs by MTT assay in presence of SnPP; assay type: functional, cell-based
In short: as §1

HT-22 [10] = test: Neuroprotective activity against L-glutamate-induced neurotoxicity in mouse HT22 cells assessed as GSH/GSSG ratio at 50 uM incubated 1 hr prior to L-glutamate-challenge measured after 12 hrs (reference value: 1.105 +/- 0.112); assay type: functional
HT-22 [11] = test: Neuroprotective activity against L-glutamate-induced neurotoxicity in mouse HT22 cells assessed as SOD activity at 100 uM incubated 1 hr prior to L-glutamate-challenge measured after 12 hrs by xanthine-xanthine oxidase reaction (reference value: 16.10 +/- 0.54 U/mg protein); assay type: functional
HT-22 [12] = test: Neuroprotective activity in mouse HT22 cells assessed as HO-1 protein expression at 100 uM by Western blotting analysis in presence of SB203580; assay type: functional, cell-based
In short: (§2)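 HT22 cells treated 30 min (kinases) or 12 h (HO-1) at stated concentrations or times; lysed in RIPA with protease and phosphatase inhibitors, 30 μg protein on 10% SDS-PAGE, PVDF transfer, overnight 4 °C primary antibodies (HO-1, ERK/p-ERK, JNK/p-JNK, p38/p-p38, β-actin), ECL detection.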

HT-22 [13] = test: Antioxidant activity in mouse HT22 cells assessed as HO-1 protein expression at 100 uM after 6 to 18 hrs by Western blotting analysis; assay type: functional, cell-based
In short: as §2

HT-22 [14] = test: Neuroprotective activity against L-glutamate-induced neurotoxicity in mouse HT22 cells assessed as GR activity at 100 uM incubated 1 hr prior to L-glutamate-challenge measured after 12 hrs (reference value: 0.94 +/- 0.19 mU/mg protein); assay type: functional
HT-22 [15] = test: Induction of ERK phosphorylation in mouse HT22 cells at 100 uM after 0.5 to 12 hrs by Western blotting analysis; assay type: cell-based
In short: as §2

HT-22 [16] = test: Neuroprotective activity against L-glutamate-induced neurotoxicity in mouse HT22 cells assessed as SOD activity at 50 uM incubated 1 hr prior to L-glutamate-challenge measured after 12 hrs by xanthine-xanthine oxidase reaction (reference value: 16.10 +/- 0.54 U/mg protein); assay type: functional
[17] = target: MAP kinase p38 (Mus musculus) (UniProt P47811+O08911+Q9WUI1+Q9Z1B7); test: Induction of p38 phosphorylation in mouse HT22 cells at 100 uM after 0.5 to 12 hrs by Western blotting analysis; assay type: cell-based; settings: HT-22
In short: as §2

HT-22 [18] = test: Antioxidant activity in mouse HT22 cells assessed as HO-1 protein expression after 0.5 to 12 hrs by Western blotting analysis; assay type: functional, cell-based
In short: as §2

HT-22 [19] = test: Neuroprotective activity in mouse HT22 cells assessed as HO-1 protein expression at 100 uM by Western blotting analysis in presence of PD98059; assay type: functional, cell-based
In short: as §2

HT-22 [20] = test: Neuroprotective activity against L-glutamate-induced neurotoxicity in mouse HT22 cells assessed as GSH-Px activity at 100 uM incubated 1 hr prior to L-glutamate-challenge measured after 12 hrs (reference value: 0.036 +/- 0.001 mU/mg protein); assay type: functional
HT-22 [21] = test: Induction of JNK phosphorylation in mouse HT22 cells at 100 uM after 0.5 to 12 hrs by Western blotting analysis; assay type: cell-based
In short: as §2

HT-22 [22] = test: Neuroprotective activity against L-glutamate-induced neurotoxicity in mouse HT22 cells assessed as GSH/GSSG ratio at 10 uM incubated 1 hr prior to L-glutamate-challenge measured after 12 hrs (reference value: 1.105 +/- 0.112); assay type: functional
HT-22 [23] = test: Neuroprotective activity against L-glutamate-induced neurotoxicity in mouse HT22 cells assessed as GR activity at 50 uM incubated 1 hr prior to L-glutamate-challenge measured after 12 hrs (reference value: 0.94 +/- 0.19 mU/mg protein); assay type: functional
HT-22 [24] = test: Neuroprotective activity against L-glutamate-induced neurotoxicity in mouse HT22 cells assessed as GSH/GSSG ratio at 100 uM incubated 1 hr prior to L-glutamate-challenge measured after 12 hrs (reference value: 1.105 +/- 0.112); assay type: functional
HT-22 [25] = test: Neuroprotective activity against L-glutamate-induced neurotoxicity in mouse HT22 cells assessed as SOD activity at 10 uM incubated 1 hr prior to L-glutamate-challenge measured after 12 hrs by xanthine-xanthine oxidase reaction (reference value: 16.10 +/- 0.54 U/mg protein); assay type: functional
HT-22 [26] = test: Neuroprotective activity in mouse HT22 cells assessed as HO-1 protein expression at 100 uM by Western blotting analysis in presence of SP600125; assay type: functional, cell-based
In short: as §2

HT-22 [27] = test: Antioxidant activity in mouse HT22 cells assessed as HO-1 protein expression at 100 uM by Western blotting analysis; assay type: functional, cell-based; settings: TDE = time-dependent effect
In short: as §2

SMILES: COc1c(O)ccc(O[C@@H]2O[C@@H](C)[C@H](O)[C@@H](O)[C@H]2O)c1C(=O)OCc1ccccc1O[C@@H]1O[C@H](CO)[C@@H](O)[C@H](O)[C@H]1O
- Activity (BV-2 (Mus musculus) [1]): Active
- Activity (BV-2 (Mus musculus) [2]): Toxic
- Activity (HT-22 [3]): Toxic
- Activity (HT-22 [4]): Active

SMILES: O=C(OCc1ccccc1O[C@@H]1O[C@H](CO)[C@@H](O)[C@H](O)[C@H]1O)c1c(O)cccc1O[C@@H]1O[C@H](CO)[C@@H](O)[C@H](O)[C@H]1O
- Activity (BV-2 (Mus musculus) [1]): Active
- Activity (BV-2 (Mus musculus) [2]): Toxic
- Activity (HT-22 [3]): Toxic

SMILES: C[C@@H]1O[C@@H](Oc2ccc(O)c(O)c2C(=O)OCc2ccccc2O[C@@H]2O[C@H](CO)[C@@H](O)[C@H](O)[C@H]2O)[C@H](O)[C@H](O)[C@H]1O
- Activity (BV-2 (Mus musculus) [1]): Active
- Activity (BV-2 (Mus musculus) [2]): Toxic
- Activity (HT-22 [3]): Toxic

- Activity [17]: inactive
SMILES: COc1c(O)ccc(O[C@@H]2O[C@@H](C)[C@H](OC(C)=O)[C@@H](O)[C@H]2O)c1C(=O)OCc1ccccc1O[C@@H]1O[C@H](CO)[C@@H](O)[C@H](O)[C@H]1O
- Activity (HT-22 [5]): 0.055 mU/mg
- Activity (HT-22 [6]): 0.72 mU/mg
- Activity (HT-22 [7]): 0.056 mU/mg
- Activity (HT-22 [8]): Dose-dependent effect
- Activity (BV-2 (Mus musculus) [1]): Active
- Activity (HT-22 [9]): inactive
- Ratio (HT-22 [10]): 2.3
- Activity (HT-22 [11]): 30.71 U/mg
- Activity (BV-2 (Mus musculus) [2]): Toxic
- Activity (HT-22 [12]): Active
- Activity (HT-22 [13]): Active
- Activity (HT-22 [14]): 1.14 mU/mg
- Activity (HT-22 [15]): Active
- Activity (HT-22 [16]): 29.05 U/mg
- Activity (HT-22 [18]): Dose-dependent effect
- Activity (HT-22 [19]): inactive
- Activity (HT-22 [3]): Toxic
- Activity (HT-22 [20]): 0.059 mU/mg
- Activity (HT-22 [21]): inactive
- Ratio (HT-22 [22]): 1.594
- Activity (HT-22 [23]): 0.9 mU/mg
- Ratio (HT-22 [24]): 2.824
- Activity (HT-22 [25]): 29.78 U/mg
- Activity (HT-22 [26]): Active
- Activity (HT-22 [27]): tde
- Activity (HT-22 [4]): Active

SMILES: COc1ccc(O[C@@H]2O[C@@H](C)[C@H](O)[C@@H](O)[C@H]2O)c(C(=O)OCc2ccccc2O[C@@H]2O[C@H](CO)[C@@H](O)[C@H](O)[C@H]2O)c1O
- Activity (BV-2 (Mus musculus) [1]): Active
- Activity (BV-2 (Mus musculus) [2]): Toxic
- Activity (HT-22 [3]): Toxic
- Activity (HT-22 [4]): Active

SMILES: COc1c(O)ccc(O[C@@H]2O[C@@H](C)[C@H](O)[C@@H](O)[C@H]2O)c1C(=O)OCc1ccccc1O[C@@H]1O[C@@H](C)[C@H](O)[C@@H](O)[C@H]1O
- Activity (BV-2 (Mus musculus) [1]): Active
- Activity (BV-2 (Mus musculus) [2]): Toxic
- Activity (HT-22 [3]): Toxic
- Activity (HT-22 [4]): Active
